The values that follow come from ChEMBL document CHEMBL2429723, “Design and synthesis of MMP inhibitors with appended fluorescent tags for imaging and visualization of matrix metalloproteinase enzymes” (Bioorg Med Chem Lett, 2013).

Data set [1] deals with 72 kDa type IV collagenase (Homo sapiens, UniProt P08253). Description: Inhibition of human recombinant MMP2 using Mca-Lys-Pro-Leu-Gly-Leu-Dpa-Ala-Arg-NH2 as substrate by fluorescence plate reader analysis. The method in brief: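 rhMMP2 activated with 1 mM APMA in assay buffer (50 mM Tris, 10 mM CaCl2, 150 mM NaCl, 0.05% Brij-35, pH 7.5), 37 °C, 1 h, then diluted to 248 ng/mL. Enzyme and test samples combined at ambient temperature; substrate (25 µM) added to start. Kinetic fluorescence at 320 nm excitation/405 nm emission; blank-subtracted duplicates; IC50 from six-point curves.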
Chain of 72 kDa type IV collagenase (P08253 whole entry): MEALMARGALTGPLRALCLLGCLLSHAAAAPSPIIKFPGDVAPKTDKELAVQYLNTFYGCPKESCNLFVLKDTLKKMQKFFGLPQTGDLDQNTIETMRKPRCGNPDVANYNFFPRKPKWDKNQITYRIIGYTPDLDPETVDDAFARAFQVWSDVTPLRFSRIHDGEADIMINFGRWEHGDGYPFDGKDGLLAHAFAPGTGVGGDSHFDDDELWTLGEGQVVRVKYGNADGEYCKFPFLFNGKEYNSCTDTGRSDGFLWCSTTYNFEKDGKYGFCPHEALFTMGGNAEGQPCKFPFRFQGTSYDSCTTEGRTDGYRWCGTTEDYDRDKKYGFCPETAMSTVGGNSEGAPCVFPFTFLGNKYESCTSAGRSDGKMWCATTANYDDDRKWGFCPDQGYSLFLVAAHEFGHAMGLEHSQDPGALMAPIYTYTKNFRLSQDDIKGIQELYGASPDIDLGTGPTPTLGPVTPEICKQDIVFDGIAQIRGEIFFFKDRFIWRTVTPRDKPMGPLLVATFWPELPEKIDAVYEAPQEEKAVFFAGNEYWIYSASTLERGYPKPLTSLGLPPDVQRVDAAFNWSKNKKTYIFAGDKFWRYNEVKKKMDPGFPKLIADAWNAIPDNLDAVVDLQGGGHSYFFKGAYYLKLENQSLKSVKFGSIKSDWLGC

For data set [2], the target named is Matrix metalloproteinase-9 (Homo sapiens, UniProt P14780). Description: Inhibition of human MMP9.
Chain of Matrix metalloproteinase-9 (P14780 whole entry): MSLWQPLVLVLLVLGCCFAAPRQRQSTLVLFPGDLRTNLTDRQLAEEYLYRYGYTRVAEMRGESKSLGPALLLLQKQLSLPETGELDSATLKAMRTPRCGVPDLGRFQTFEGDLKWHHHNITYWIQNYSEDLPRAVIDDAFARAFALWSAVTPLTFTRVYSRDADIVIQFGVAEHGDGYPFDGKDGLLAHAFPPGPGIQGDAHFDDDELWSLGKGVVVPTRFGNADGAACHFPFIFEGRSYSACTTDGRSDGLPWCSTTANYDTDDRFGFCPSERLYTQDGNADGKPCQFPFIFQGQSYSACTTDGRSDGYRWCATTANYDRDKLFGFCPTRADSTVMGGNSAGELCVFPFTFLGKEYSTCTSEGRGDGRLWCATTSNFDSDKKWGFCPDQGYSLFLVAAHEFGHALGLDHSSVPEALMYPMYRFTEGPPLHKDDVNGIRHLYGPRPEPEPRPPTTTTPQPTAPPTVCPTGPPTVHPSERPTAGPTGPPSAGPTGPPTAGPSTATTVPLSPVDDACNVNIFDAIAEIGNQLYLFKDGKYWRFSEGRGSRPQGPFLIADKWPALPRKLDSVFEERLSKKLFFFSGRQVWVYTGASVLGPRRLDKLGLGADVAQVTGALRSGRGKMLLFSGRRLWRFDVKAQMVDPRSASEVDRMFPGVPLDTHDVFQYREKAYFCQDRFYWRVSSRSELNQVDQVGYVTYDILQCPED
Another data set has as its system MCF7. Kind of data set: Cellular uptake in human MCF7 cells over-expressing MMP14 by confocal microscopy relative to control. It counts as ADME, cell-based. The method in brief:
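MMP-14-overexpressing and parental MCF7 cells incubated with the conjugate at 37 °C and imaged by confocal microscopy, parental cells serving as comparison.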

Data set [3] addresses Matrix metalloproteinase-14 (Homo sapiens, UniProt P50281). Kind of data set: Inhibition of human recombinant MMP14 using Mca-Lys-Pro-Leu-Gly-Leu-Dpa-Ala-Arg-NH2 as substrate by fluorescence plate reader analysis. The method in brief: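 Enzyme and test samples combined at ambient temperature; substrate (20 µM) added to start. Kinetic read at 320/405 nm, substrate blank subtracted, duplicates, IC50 from six-point dose-response curves.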

In general, IC50 refers to the midpoint of a concentration-inhibition curve. As to `O=C(NO)C1(S(=O)(=O)c2ccc(Oc3ccc(OC(F)(F)F)cc3)cc2)CCN(C2CC2)CC1`, the half-inhibitory concentration (IC50) in data set [1] was < 1 nM.

As for `CC(C)(C)NC(=O)c1nc(N)c(C(=O)NCCC(=O)N2CCC(C(=O)NO)(S(=O)(=O)c3ccc(Oc4ccc(OC(F)(F)F)cc4)cc3)CC2)nc1N`, the concentration for half-maximal inhibition (IC50) in data set [2] came out at 4.1 nM; in data set [1], 5.1 nM.

As to `Nc1nc(C(=O)N2CCC(C(=O)NO)(S(=O)(=O)c3ccc(Oc4ccc(OC(F)(F)F)cc4)cc3)CC2)c(N)nc1C(=O)N1CCCC1`, the IC50 in data set [2] and in data set [1] was < 1 nM each time.

For `CN(C)c1ncc(N2CCC(C(=O)NO)(S(=O)(=O)c3ccc(Oc4ccc(OC(F)(F)F)cc4)cc3)CC2)nc1C#N`, the half-inhibitory concentration (IC50) in data set [2] was < 1 nM; in data set [1], 1.6 nM.

Consider `N[C@@H](CCCCNC(=O)c1ccc2c(c1)C(=O)OC21c2ccc(O)cc2Oc2cc(O)ccc21)C(=O)N1CCC(C(=O)NO)(S(=O)(=O)c2ccc(Oc3ccc(OC(F)(F)F)cc3)cc2)CC1`, for which the IC50 in data set [2] was < 1 nM; in data set [3], 100 nM; in data set [1], < 1 nM. Moreover, in the data set with MCF7, the Drug uptake entry is given as “Active”.

Consider `CC1(C)C(/C=C/C2=C(N3CCC(C(=O)NO)(S(=O)(=O)c4ccc(Oc5ccc(OC(F)(F)F)cc5)cc4)CC3)C(=C/C=C3/N(CCCCS(=O)(=O)O)c4ccccc4C3(C)C)/CCC2)=[N+](CCCCS(=O)(=O)[O-])c2ccccc21`, for which the IC50 amounted to 1.6 nM in data set [2] and 2.8 nM in data set [1].
